# An excerpt weighted towards active compounds, which were near 3.1% of everything screened.
# LEDGF integ inh: blockers of LEDGF/p75-dependent integrase strand transfer – biochemical, TR-FRET, high throughput, primary screen; HIV-1 integrase (with human LEDGF/p75); TR-FRET IN-LEDGF/p75 DNA integration, Eu/Cy5; inhibition, % at 3.7 µM; 370,000 tested, 0.64% active; AID 743269, 2014;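 active = inhibition above the screen-wide mean plus 3 SD, cut at about 13% in these data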;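 also: signal is the Cy5 over europium emission ratio at 671 and 618 nm; 0% = plate median of compound wells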
# PRMT1 FP inh: PRMT1 methyltransferase inhibitors, primary screen, biochemical, fluorescence polarization. Protein arginine N-methyltransferase 1 (Homo sapiens), Q99873. inhibition, % at 2.79 µM. 370,000 tested, 1.3% active. AID 652257, 2013. recombinant PRMT1, activity-based probe fluorescence polarization;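 active = inhibition above about 21% made by adding two undisclosed values, limit read from the data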
# RBBP9 inh: human RBBP9 inhibitors, primary screen, biochemical, fluorescence polarization, FP-Rh probe, HTS; recombinant RBBP9; inhibition, % at 7.94 µM; AID 1515, 2009; 220,000 tested, 0.2% active; Serine hydrolase RBBP9 (Homo sapiens), O75884;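 active = inhibition above the campaign mean of all tested compounds plus 3 SD, cut at about 14% in these data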;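 also: plate controls were DMSO wells with RBBP9 for no effect and wells lacking RBBP9 protein for full effect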
#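 Test system: recombinant human RBBP9; Timing: 30 min then 45 min, 25 °C; Detection: fluorescence polarization; Control set: RBBP9 with DMSO as uninhibited control, no-protein wells as full inhibition; Compound dosing: one concentration, 7.94 µM nominal, 0.794% DMSO; Probe or stimulus: FP-Rh activity-based probe, 375 nM before mixing.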
# ABHD5-PLIN5 inh: ABHD5-PLIN5 interaction inhibitors, primary screen, cell lysate, split luciferase complementation, luminescence. 360,000 tested, 0.78% active. Perilipin-5 (Homo sapiens) + 1-acylglycerol-3-phosphate O-acyltransferase ABHD5 (Homo …. inhibition, % at 4 µM. Split G. princeps luciferase complementation, 4 h;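 active = inhibition above the mean inhibition across every tested compound plus 3 SD, cut at about 22% in these data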;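 also: 0% = DMSO only wells and the 100% control is not disclosed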
# UHRF1 MBD2 ctr: UHRF1 methylated DNA binding inhibitors, primary screen, counter-screen for MBD2 inhibitor project, biochemical, TR-FRET, human UHRF1, single concentration; UHRF1 binding to methylated oligo; inhibition, % at 4.4 µM; 370,000 tested, 0.75% active; E3 ubiquitin-protein ligase UHRF1 (Homo sapiens), Q96T88; AID 687016, 2013; in the data active = inhibition above about 21%;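 also: UHRF1 SRA domain binding a hemimethylated CpG hairpin DNA probe; 0% = median of test compound wells and 100% = reference inhibitor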
# Target sequence (Q96T88 whole entry, looked up, the tested form may be a part): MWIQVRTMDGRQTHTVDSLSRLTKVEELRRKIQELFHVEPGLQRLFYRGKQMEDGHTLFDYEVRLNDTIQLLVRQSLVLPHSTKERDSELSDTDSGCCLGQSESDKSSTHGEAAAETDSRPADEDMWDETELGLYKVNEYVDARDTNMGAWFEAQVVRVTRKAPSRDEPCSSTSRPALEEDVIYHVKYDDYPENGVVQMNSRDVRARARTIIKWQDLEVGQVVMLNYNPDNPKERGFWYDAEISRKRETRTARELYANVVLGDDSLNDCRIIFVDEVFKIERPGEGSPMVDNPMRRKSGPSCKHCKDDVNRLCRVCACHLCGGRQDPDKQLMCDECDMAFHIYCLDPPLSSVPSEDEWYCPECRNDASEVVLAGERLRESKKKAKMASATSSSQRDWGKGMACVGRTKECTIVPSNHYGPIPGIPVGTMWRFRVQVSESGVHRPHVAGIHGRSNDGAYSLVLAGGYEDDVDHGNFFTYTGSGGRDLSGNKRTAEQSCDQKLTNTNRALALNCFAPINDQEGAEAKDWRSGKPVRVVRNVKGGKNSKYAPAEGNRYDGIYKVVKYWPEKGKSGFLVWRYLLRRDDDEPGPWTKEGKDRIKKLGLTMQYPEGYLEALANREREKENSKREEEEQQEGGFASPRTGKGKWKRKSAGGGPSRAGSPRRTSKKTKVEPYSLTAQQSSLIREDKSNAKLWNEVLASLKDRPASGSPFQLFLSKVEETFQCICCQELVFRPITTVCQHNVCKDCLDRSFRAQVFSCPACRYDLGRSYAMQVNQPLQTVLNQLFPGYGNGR
# MBD2 DNA inh: inhibitors of MBD2 binding to methylated DNA, primary screen, biochemical, TR-FRET, DNA-binding domain, human; 370,000 tested, 0.31% active; AID 686964, 2013; MBD2 binding to methylated oligonucleotide; inhibition, % at 4.4 µM; in the data active = inhibition above about 13%
# PRMT1 inh conf: PRMT1 methyltransferase inhibitors, confirmation, biochemical, fluorescence polarization, triplicate; shares compounds with PRMT1 FP inh; recombinant His-PRMT1, activity-based probe fluorescence polarization; inhibition, % at 2.79 µM; 3,300 tested, 42% active;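 active = mean inhibition across replicates above the hit cutoff derived for the earlier primary screen, cut at about 22% in these data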
# An asterisk follows results filed as active; · = no result shown.
SMILES,LEDGF integ inh,PRMT1 FP inh,RBBP9 inh,ABHD5-PLIN5 inh,UHRF1 MBD2 ctr,MBD2 DNA inh,PRMT1 inh conf
COC(=O)c1ccc(-n2c(C)ccc2-c2ccccc2)cc1,-2,26*,-2,5,3,5,8
CCOCCCNC(=O)c1cc2c(s1)-c1ccccc1SC2,13,40*,·,1,-5,-11,15
Cn1ncc2c1NC(c1ccc(F)cc1)SCC2=O (stereo not drawn),1,34*,·,-10,-2,0,55*
CCCCCCSc1ccc([C@H]2N[C@@](CC(C)C)(C(=O)OC)[C@H]3C(=O)N(CC)C(=O)[C@@H]23)cc1,3,-2,·,-12,7,2,·
CCOC(=O)C1=C(CSc2nc(-c3ccccc3)ccc2C#N)OC(N)=C(C#N)C1c1ccc(OC)cc1 (stereo not drawn),0,48*,-11,-7,2,-3,10
CC(C)[C@H](NC(=O)CC1CCCC1)C(=O)N1CCC[C@H]1C(=O)NCc1ccccc1,0,-3,·,·,3,1,·
COC(=O)[C@@]1(C)[C@H]2C(=O)N(C)C(=O)[C@H]2[C@H]2CN=C(SCC(=O)c3ccccc3)N21,1,76*,·,-20,-1,3,80*
Cc1sc2ccccc2[n+]1CC(=O)O,0,48*,-5,0,0,-5,54*
CCCc1c(O)nc(SC2CC(=O)N(c3ccc(C)c(Cl)c3)C2=O)[nH]c1=O (stereo not drawn),1,0,·,-1,-1,0,·
NS(=O)(=O)c1ccc(-c2ccc(/C=C3\NC(=S)NC3=O)o2)cc1,12,53*,·,18,-6,-9,27*
Cn1cc(Cl)c(-c2n[nH]c(=S)n2-c2ccccc2)n1,-2,1,-6,1,2,-2,·
O=C(CSc1nc2ccccc2s1)Nc1cc(S(=O)(=O)N2CCOCC2)ccc1O,-3,38*,-3,-1,1,8,40*
O=C(CSCC(=O)c1ccccc1)Nc1ccccc1Cl,-1,99*,-6,-3,15,10,28*
O=C1CCCC2=C1C(c1ccc(Br)cc1)c1c([nH]c(=S)[nH]c1=O)N2 (stereo not drawn),8,49*,-1,-16,1,0,38*
COc1ccc2sc(/C=C/c3ccccc3O)[n+](C)c2c1,-7,36*,-62,-7,-18,-18,0
COc1ccc2cc(C(=O)/C=C/c3cc(OC)c(O)c(OC)c3)ccc2c1,-3,8,·,8,-1,2,·
CCOC(=O)Cn1cc(CN2CCS(=O)(=O)N(Cc3ccc(Cl)cc3)C(C(=O)OC)C2)nn1 (stereo not drawn),2,-1,·,·,11,6,·
N#Cc1ccc(N=c2ssnc2Cl)cc1,-2,91*,-7,-3,0,-1,97*
c1ccc(NNC2=NCCS2)cc1,3,29*,·,-7,1,-6,1
NNc1nc2sc3c(c2c(=O)[nH]1)CCc1ccccc1-3,6,61*,-9,-10,1,-7,5
Cc1cc2c(c(=O)o1)[C@@]1(C(=O)N(C)c3c(Br)cccc31)C1=C(CCCC1=O)O2,2,-5,·,·,-1,-5,·
NC(=O)c1ccccc1NC(=O)/C=C/C(=O)O,4,3,-2,-3,6,-1,·
COC(=O)CSc1nnc(-c2ccc(NS(=O)(=O)c3c(C(C)C)cc(C(C)C)cc3C(C)C)cc2)o1,-2,-1,·,·,-2,-1,·
COCCN1Cc2cc(C(=O)OC)c3c(c2C1=O)c1ccccc1n3S(=O)(=O)c1ccc(OC)cc1,-3,3,·,·,-2,3,·
CCOc1ccc(N2C(=O)CC(NCC3CCCO3)C2=O)cc1 (stereo not drawn),-2,80*,7,6,4,13,4
SMILES,LEDGF integ inh,PRMT1 FP inh,RBBP9 inh,ABHD5-PLIN5 inh,UHRF1 MBD2 ctr,MBD2 DNA inh,PRMT1 inh conf
COC(=O)CCC(=O)N1C2=NC3=C(C(=O)N(Cc4ccc5c(c4)OCO5)C3=O)C3N(C)c4ccccc4[C@]23C[C@H]1CO (stereo partly drawn),5,1,·,·,0,5,·
CC(=O)C(=Nc1cccc(Cl)c1)NNc1ccccc1C,1,83*,·,-13,4,1,3
COc1cccc(C(=O)N[C@H](C(=O)N2CCC[C@H]2C(=O)NCc2ccccc2)C(C)C)c1,2,0,·,·,2,-2,·
CCCC(c1nnnn1CCOC)N(Cc1cc2cc(C)c(C)cc2[nH]c1=O)CC1CCCO1 (stereo not drawn),1,26*,2,-7,-9,-1,-3
COc1ccc(N2C(=O)CC(N3CCCCC3)C2=O)cc1 (stereo not drawn),1,80*,-9,14,-1,4,0
COc1ccc(CC(=O)n2[nH]c(=O)ccc2=O)cc1OC,2,75*,-11,13,-3,4,96*
NC(=O)c1ncn([C@@H]2O[C@H](C(=O)N[C@H](Cc3ccccc3)C(=O)N3CCN(CC(=O)Nc4ccccn4)CC3)[C@@H](O)[C@H]2O)n1,4,-2,·,·,-1,1,·
Brc1ccc(-c2csc3[n+]2CCCCC3)cc1,-2,28*,-1,-2,2,7,1
CC/C(=C/c1sc2ccccc2[n+]1CC)SC,-3,66*,1,-8,-1,0,7
Cc1ccc2[nH]c(=O)c(C(c3nnnn3C3CCCC3)N3CCCc4ccccc43)cc2c1 (stereo not drawn),8,35*,-4,-14,-3,-9,-3
Cc1ccc(SC2CC(=O)N(c3ccc4c(c3)OCCO4)C2=O)cc1 (stereo not drawn),-2,36*,-11,-2,3,-1,26*
COc1ccc(N2C(=O)CC(NC3CCCCNC3=O)C2=O)cc1 (stereo not drawn),-1,28*,2,5,-1,-6,5
Cc1sc2ccccc2[n+]1CCC(C)S(=O)(=O)[O-] (stereo not drawn),-3,36*,-4,1,-3,4,34*
Cc1cc(N2CCN(C(=O)OC(C)(C)C)C[C@H]2C)ccc1N1CCS(=O)(=O)CC1,1,-4,·,·,1,1,·
COC(=O)[C@H](C(C)C)N1Cc2nnn(Cc3ccccc3)c2C=CS1(=O)=O,0,-3,·,·,-1,1,·
Cc1ccc(C2C3=C(CCCC3=O)Nc3[nH]c(=S)[nH]c(=O)c32)cc1 (stereo not drawn),-1,17,-14,-23,-2,0,·
CC1CCC2C(=O)N(c3ccc(S(=O)(=O)c4ccccc4)cc3)C(=O)C2C1 (stereo not drawn),-2,45*,-5,-1,0,-1,5
